In the library only some 2.8% were active in any assay of this set; here they are far more common.
PAFAH1B2 inh – PAFAH1B2 enzyme inhibitors, primary screen, biochemical, fluorescence polarization, human | Platelet-activating factor acetylhydrolase IB subunit alpha2 (Homo sapiens), P68402 | recombinant PAFAH1B2, FP-rhodamine activity probe | inhibition, % at 3.39 µM | hit rate 1.2% among 340,000;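 active means inhibition above the mean of all tested compounds plus 3 SD, cut at about 24% in these data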;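 further: 0% = enzyme with DMSO and 100% = wells lacking PAFAH1B2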
Target sequence (P68402 whole entry, looked up): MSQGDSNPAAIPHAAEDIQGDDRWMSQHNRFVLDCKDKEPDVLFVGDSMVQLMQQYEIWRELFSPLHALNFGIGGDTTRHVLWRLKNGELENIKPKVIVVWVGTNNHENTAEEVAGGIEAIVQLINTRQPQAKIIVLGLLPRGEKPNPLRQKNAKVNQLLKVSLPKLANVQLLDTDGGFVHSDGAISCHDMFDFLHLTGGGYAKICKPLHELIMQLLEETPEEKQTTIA
ASAP1 GAP inh – inhibitors of human ASAP1 ArfGAP activity, primary screen, biochemical, fluorescence polarization. inhibition, % at 16.5 µM. ASAP1-stimulated ARF1 GTP hydrolysis, GDP FP detection. hit rate 0.19% among 360,000. Arf-GAP with SH3 domain, ANK repeat and PH domain-containing protein 1 (Homo sapiens), …; in the data active means inhibition above about 25%;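 further: 0% = vehicle with enzyme and substrate and 100% = no enzyme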
PAFAH2 inh – PAFAH2 enzyme inhibitors, primary screen, biochemical, fluorescence polarization, human | recombinant PAFAH2, FP-rhodamine activity probe | hit rate 0.99% among 340,000 | AID 492956, 2010 | inhibition, % at 3.39 µM | Platelet-activating factor acetylhydrolase 2, cytoplasmic (Homo sapiens), Q99487;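 active means inhibition above the mean over all tested compounds plus 3 SD, cut at about 30% in these data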;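 further: inhibitors block probe labeling of enzyme so polarization drops; 0% = enzyme with DMSO and 100% = wells lacking PAFAH2 protein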
PAFAH1B3 inh – PAFAH1B3 enzyme inhibitors, primary screen, biochemical, fluorescence polarization, human | recombinant PAFAH1B3, FP-rhodamine probe | inhibition, % at 3.39 µM | hit rate 0.28% among 340,000 | AID 492972, 2010;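 active means inhibition above the screen-wide average of all tested compounds plus 3 SD, cut at about 25% in these data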;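 further: 0% = enzyme with DMSO only and 100% = wells lacking PAFAH1B3 protein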
Target sequence (Q15102 whole entry, looked up): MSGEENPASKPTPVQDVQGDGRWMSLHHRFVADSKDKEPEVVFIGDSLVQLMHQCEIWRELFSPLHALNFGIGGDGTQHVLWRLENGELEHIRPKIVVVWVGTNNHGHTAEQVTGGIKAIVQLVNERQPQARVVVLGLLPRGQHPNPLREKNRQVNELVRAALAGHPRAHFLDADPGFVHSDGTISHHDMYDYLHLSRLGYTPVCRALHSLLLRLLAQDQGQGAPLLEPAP
ARFGAP1 inhibitor – inhibitors of rat ARFGAP1 GAP activity, primary screen, biochemical, fluorescence polarization, GDP tracer; hit rate 0.26% among 360,000; inhibition, % at 16.5 µM; AID 651572, 2012; Arfgap1-stimulated ARF1 GTP hydrolysis, GDP FP detection;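 active means inhibition above a per-plate limit, mean inhibition of low control wells plus 3 SD, cut at about 25% in these data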;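 further: 0% = DMSO wells with enzyme and 100% = wells lacking Arfgap1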
Target sequence (Q62848 1-136 limits assumed): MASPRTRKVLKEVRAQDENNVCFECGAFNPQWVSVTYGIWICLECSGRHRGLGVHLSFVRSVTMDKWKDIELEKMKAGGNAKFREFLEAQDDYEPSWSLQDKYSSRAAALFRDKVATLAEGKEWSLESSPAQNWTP
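Assay system: Rat Arfgap1 GAP domain (His6, aa 1-136), purified enzyme | Buffer or medium: HEPES 25 mM pH 7.5, NaCl 150 mM, MgCl2, DTT | Schedule: GTP hydrolysis reaction 2 h at 25 °C | Signal: FP of antibody-bound GDP Alexa 633 tracer, ex 620/em 688 nm | Measure: Percent inhibition of Arfgap1-stimulated GTP hydrolysis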
pPAFAH inh – pPAFAH enzyme inhibitors, primary screen, biochemical, fluorescence polarization, human; hit rate 1.5% among 330,000; inhibition, % at 3.39 µM; recombinant pPAFAH, FP-rhodamine probe fluorescence polarization;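 active means inhibition above the mean inhibition across the screen plus 3 SD, cut at about 25% in these data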;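 further: inhibitors block binding of the rhodamine activity-based probe so polarization drops; 0% = enzyme with DMSO and 100% = wells lacking pPAFAH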
PAFAH2 FP conf – PAFAH2 enzyme inhibitors, confirmation, biochemical, fluorescence polarization, human; shares compounds with PAFAH2 inh; recombinant PAFAH2, FP-rhodamine activity probe; inhibition, % at 3.39 µM; hit rate 65% among 2,300;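 active means mean inhibition over three repeats above a set limit taken from the earlier primary screen, cut at about 30% in these data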;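 further: inhibitor blocks binding of rhodamine activity probe so polarization falls; 0% = enzyme with DMSO and 100% = wells lacking PAFAH2 protein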
Starred values were filed as active, the others as inactive.

Screening CSc1nc2c(=O)[nH]cnc2s1 returned ASAP1 GAP inh 0 and ARFGAP1 inhibitor 9.
`COc1ccc(C(=O)O/N=C(\N)Cc2ccc(Cl)cc2)cc1OC` gave PAFAH1B2 inh 4, ASAP1 GAP inh 13, PAFAH2 inh 74*, PAFAH1B3 inh 3, ARFGAP1 inhibitor 11, pPAFAH inh 3 and PAFAH2 FP conf 78*.
For CC1(C(=O)NC2CCCCCC2)CCN1C(=O)Cc1ccc(-c2ccccc2)cc1 (centres undefined) the results were ASAP1 GAP inh 1 and ARFGAP1 inhibitor 6.
Screening NC(=O)c1ccc(-n2nnnc2SCC(=O)Nc2ccc(F)cc2)cc1 returned PAFAH1B2 inh 7, ASAP1 GAP inh -8, PAFAH2 inh 0, PAFAH1B3 inh 5, ARFGAP1 inhibitor 4 and pPAFAH inh 6.
For Cc1cccc(C(=O)NCC(=O)OCC(=O)NC2CCCCC2)c1 the results were PAFAH1B2 inh 2, ASAP1 GAP inh -1, PAFAH2 inh 57*, PAFAH1B3 inh 5, ARFGAP1 inhibitor 2, pPAFAH inh 5 and PAFAH2 FP conf 41*.
Screening O=C(NNS(=O)(=O)c1ccccc1Cl)C1COc2ccccc2O1 (centres undefined) returned PAFAH1B2 inh 4, ASAP1 GAP inh -6, PAFAH2 inh 6, PAFAH1B3 inh 7, ARFGAP1 inhibitor -4 and pPAFAH inh 3.
For CCOc1ccc(S(=O)(=O)NCCC(=O)NCC(c2ccc(OC)cc2)N2CCOCC2)cc1 (centres undefined) the results were ASAP1 GAP inh 8 and ARFGAP1 inhibitor 5.
`O=C1NCC(Nc2ccc(Cl)cc2)C(=O)N1` (centres undefined) gave PAFAH1B2 inh 4, ASAP1 GAP inh -19, PAFAH2 inh -6, PAFAH1B3 inh -2 and ARFGAP1 inhibitor 4.
`NS(=O)(=O)c1ccc(S(=O)(=O)N2CCCC2)cc1` gave PAFAH1B2 inh -5, ASAP1 GAP inh 5, PAFAH2 inh -1, PAFAH1B3 inh 3, ARFGAP1 inhibitor 8 and pPAFAH inh 5.
N#Cc1cccc(NC(=O)COC(=O)c2cccc(N3C(=O)c4ccccc4C3=O)c2)c1 was read as PAFAH1B2 inh -13, ASAP1 GAP inh -17, PAFAH2 inh 67*, PAFAH1B3 inh -13, ARFGAP1 inhibitor 3, pPAFAH inh 10 and PAFAH2 FP conf 79*.
For CCN(CC)S(=O)(=O)c1cccc(NC(=O)COC(=O)c2cc(C)oc2C)c1 the results were PAFAH1B2 inh -4, ASAP1 GAP inh 7, PAFAH2 inh 39*, PAFAH1B3 inh -3, ARFGAP1 inhibitor 5, pPAFAH inh 4 and PAFAH2 FP conf 39*.
Cc1ncccc1C(=O)N1CCCC(c2cc(C(=O)Nc3ccc(C(C)(C)C)cc3)no2)C1 (centres undefined) was read as ASAP1 GAP inh 8 and ARFGAP1 inhibitor -7.
For N#CC1(NC(=O)COC(=O)C23CC4CC(CC(O)(C4)C2)C3)CCCCC1 the results were PAFAH1B2 inh 4, ASAP1 GAP inh 3, PAFAH2 inh 48*, PAFAH1B3 inh 9, ARFGAP1 inhibitor 12, pPAFAH inh 8 and PAFAH2 FP conf 45*.
COc1cccc(/C=C/C(=O)OCC(=O)NCc2ccco2)c1 was read as PAFAH1B2 inh 0, ASAP1 GAP inh -4, PAFAH2 inh 29, PAFAH1B3 inh -2, ARFGAP1 inhibitor -1 and pPAFAH inh 11.
Screening COc1ccc(NS(=O)(=O)c2cccc(C(=O)NNC(=O)c3ccccc3O)c2)cc1 returned PAFAH1B2 inh 1, ASAP1 GAP inh -3, PAFAH2 inh 4, PAFAH1B3 inh 9, ARFGAP1 inhibitor -10 and pPAFAH inh 15.
`CCOC(=O)N(C)c1c(CC)nc2c(OCc3cc(Cl)cc(Cl)c3)cccn12` gave ASAP1 GAP inh -8 and ARFGAP1 inhibitor -8.
`Cc1ccc(NC(=O)COC(=O)C2CC2C)c(S(=O)(=O)N2CCCCC2)c1` (centres undefined) gave PAFAH1B2 inh -11, ASAP1 GAP inh -1, PAFAH2 inh 82*, PAFAH1B3 inh 0, ARFGAP1 inhibitor 2, pPAFAH inh 5 and PAFAH2 FP conf 78*.
For O=[N+]([O-])c1ccc(S(=O)(=O)Nc2nc3ccccc3nc2Nc2ccccc2)cc1 the results were ASAP1 GAP inh -16, ARFGAP1 inhibitor -8 and pPAFAH inh -3.
Screening COc1cc2ncnc(N[C@H](C)c3ccccc3)c2cc1OC returned PAFAH1B2 inh 1, PAFAH2 inh 2, PAFAH1B3 inh 7 and pPAFAH inh 4.
Screening CCOCc1c(C(=O)OCC(=O)Nc2ccc(C)c(S(=O)(=O)N(C)C)c2)oc2ccccc12 returned PAFAH1B2 inh 6, ASAP1 GAP inh 10, PAFAH2 inh 58*, PAFAH1B3 inh 4, ARFGAP1 inhibitor 11, pPAFAH inh 2 and PAFAH2 FP conf 45*.
Screening COc1cc(/C=C/C(=O)OCC(=O)Nc2ccc(Cl)cn2)ccc1O returned PAFAH1B2 inh 4, ASAP1 GAP inh 2, PAFAH2 inh 64*, PAFAH1B3 inh 7, ARFGAP1 inhibitor 3, pPAFAH inh 5 and PAFAH2 FP conf 66*.
`CCN(CC)c1ccc(C(=O)OCC(=O)Nc2cc(C)on2)cc1` gave PAFAH1B2 inh 0, ASAP1 GAP inh 9, PAFAH2 inh 90*, PAFAH1B3 inh 6, ARFGAP1 inhibitor 2, pPAFAH inh 16 and PAFAH2 FP conf 66*.
For NS(=O)(=O)c1cc2c(cc1Cl)NC(CSCc1ccccc1)=NS2(=O)=O the results were PAFAH1B2 inh 23, ASAP1 GAP inh -2, PAFAH2 inh 34*, PAFAH1B3 inh -4, ARFGAP1 inhibitor -2, pPAFAH inh -5 and PAFAH2 FP conf 26.
O=C(COC(=O)c1ccc2c(c1)OCCO2)NCCc1ccc(F)cc1 was read as PAFAH1B2 inh 1, ASAP1 GAP inh 15, PAFAH2 inh 68*, PAFAH1B3 inh -2, ARFGAP1 inhibitor 6, pPAFAH inh 10 and PAFAH2 FP conf 54*.
`O=C(C[C@@H]1CC[C@@H]2[C@H](COC[C@H](O)CN2C(=O)Nc2ccc(F)cc2)O1)NCCc1ccncc1` gave ASAP1 GAP inh -1 and ARFGAP1 inhibitor 6.
